Measured values taken from ChEMBL document CHEMBL1250448, “Inhibitor hijacking of Akt activation” (Nat Chem Biol, 2009).

How the values were obtained:
[1] = target: T1, MAP kinase-activated protein kinase 5 (Homo sapiens) (UniProt Q8IW41); test: Inhibition of MAPKAPK5 at 1 uM in presence of 10 uM ATP by Select Screen kinase assay relative to untreated control
T1 sequence (whole entry): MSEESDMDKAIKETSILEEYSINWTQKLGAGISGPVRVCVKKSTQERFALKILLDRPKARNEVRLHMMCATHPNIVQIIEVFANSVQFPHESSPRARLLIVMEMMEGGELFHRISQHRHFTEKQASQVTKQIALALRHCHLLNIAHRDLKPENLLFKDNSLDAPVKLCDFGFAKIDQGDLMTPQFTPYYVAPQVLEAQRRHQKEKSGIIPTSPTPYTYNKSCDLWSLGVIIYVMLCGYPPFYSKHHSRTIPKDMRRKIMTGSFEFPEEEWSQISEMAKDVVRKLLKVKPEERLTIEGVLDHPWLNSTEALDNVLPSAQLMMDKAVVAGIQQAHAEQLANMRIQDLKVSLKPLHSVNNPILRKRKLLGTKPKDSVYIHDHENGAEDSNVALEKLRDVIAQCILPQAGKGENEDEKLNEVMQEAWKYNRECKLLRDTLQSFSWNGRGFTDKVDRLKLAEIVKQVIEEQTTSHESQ
In short: (§1)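 Single-concentration profiling at 1 μM against a panel of 220 purified kinases, run as an outsourced SelectScreen kinase profiling service. Activity is expressed as percent inhibition.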

[2] = target: Serine/threonine-protein kinase 3 (Homo sapiens) (UniProt Q13188); test: Inhibition of STK3 at 1 uM in presence of 10 uM ATP by Select Screen kinase assay relative to untreated control
[3] = target: Glycogen synthase kinase-3 alpha (Homo sapiens) (UniProt P49840); test: Inhibition of GSK3A at 1 uM in presence of 10 uM ATP by Select Screen kinase assay relative to untreated control
In short: (§2)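 Part of a 220-kinase panel of purified kinases, each tested with compound at 1 μM. Percent inhibition was measured in the Invitrogen SelectScreen profiling assay.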

[4] = target: Dual specificity tyrosine-phosphorylation-regulated kinase 3 (Homo sapiens) (UniProt O43781); test: Inhibition of DYRK3 at 1 uM in presence of 10 uM ATP by Select Screen kinase assay relative to untreated control; in short: as §2
[5] = target: Tyrosine-protein kinase FRK (Homo sapiens) (UniProt P42685); test: Inhibition of FRK at 1 uM in presence of 10 uM ATP by Select Screen kinase assay relative to untreated control; in short: as §2
[6] = target: Tyrosine-protein kinase Mer (Homo sapiens) (UniProt Q12866); test: Inhibition of MERTK at 1 uM in presence of 10 uM ATP by Select Screen kinase assay relative to untreated control; in short: as §1
[7] = target: Macrophage-stimulating protein receptor (Homo sapiens) (UniProt Q04912); test: Inhibition of MST1R at 1 uM in presence of 10 uM ATP by Select Screen kinase assay relative to untreated control; in short: as §1
[8] = target: Dual specificity tyrosine-phosphorylation-regulated kinase 4 (Homo sapiens) (UniProt Q9NR20); test: Inhibition of DYRK4 at 1 uM in presence of 10 uM ATP by Select Screen kinase assay relative to untreated control
In short: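 Profiling panel of 220 purified kinases (SelectScreen), each compound tested at 1 μM. Read-out is percent inhibition of kinase activity.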

[9] = target: cAMP-dependent protein kinase catalytic subunit alpha (Homo sapiens) (UniProt P17612); test: Inhibition of PRKACA (PKA) at 1 uM in presence of 10 uM ATP by Select Screen kinase assay relative to untreated control
[10] = target: Serine/threonine-protein kinase 25 (Homo sapiens) (UniProt O00506); test: Inhibition of STK25 at 1 uM in presence of 100 uM ATP by Select Screen kinase assay relative to untreated control
In short: (§3)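 Commercial SelectScreen profiling panel of 220 purified kinases. Each kinase was tested at a single inhibitor concentration of 1 μM, and activity was expressed as percent inhibition.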

[11] = target: Casein kinase I isoform gamma-2 (Homo sapiens) (UniProt P78368); test: Inhibition of CSNK1G2 at 1 uM in presence of 10 uM ATP by Select Screen kinase assay relative to untreated control
In short: (§4)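 Single-point screen at 1 μM against a panel of 220 purified kinases, run by Invitrogen staff as a SelectScreen profiling service. Read-out is percent inhibition of kinase activity.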

[12] = target: Tyrosine-protein kinase CSK (Homo sapiens) (UniProt P41240); test: Inhibition of CSK at 1 uM in presence of 10 uM ATP by Select Screen kinase assay relative to untreated control; in short: as §4
[13] = target: T2, Serine/threonine-protein kinase Nek9 (Homo sapiens) (UniProt Q8TD19); test: Inhibition of NEK9 at 1 uM in presence of 10 uM ATP by Select Screen kinase assay relative to untreated control; in short: as §3
T2 sequence (whole entry): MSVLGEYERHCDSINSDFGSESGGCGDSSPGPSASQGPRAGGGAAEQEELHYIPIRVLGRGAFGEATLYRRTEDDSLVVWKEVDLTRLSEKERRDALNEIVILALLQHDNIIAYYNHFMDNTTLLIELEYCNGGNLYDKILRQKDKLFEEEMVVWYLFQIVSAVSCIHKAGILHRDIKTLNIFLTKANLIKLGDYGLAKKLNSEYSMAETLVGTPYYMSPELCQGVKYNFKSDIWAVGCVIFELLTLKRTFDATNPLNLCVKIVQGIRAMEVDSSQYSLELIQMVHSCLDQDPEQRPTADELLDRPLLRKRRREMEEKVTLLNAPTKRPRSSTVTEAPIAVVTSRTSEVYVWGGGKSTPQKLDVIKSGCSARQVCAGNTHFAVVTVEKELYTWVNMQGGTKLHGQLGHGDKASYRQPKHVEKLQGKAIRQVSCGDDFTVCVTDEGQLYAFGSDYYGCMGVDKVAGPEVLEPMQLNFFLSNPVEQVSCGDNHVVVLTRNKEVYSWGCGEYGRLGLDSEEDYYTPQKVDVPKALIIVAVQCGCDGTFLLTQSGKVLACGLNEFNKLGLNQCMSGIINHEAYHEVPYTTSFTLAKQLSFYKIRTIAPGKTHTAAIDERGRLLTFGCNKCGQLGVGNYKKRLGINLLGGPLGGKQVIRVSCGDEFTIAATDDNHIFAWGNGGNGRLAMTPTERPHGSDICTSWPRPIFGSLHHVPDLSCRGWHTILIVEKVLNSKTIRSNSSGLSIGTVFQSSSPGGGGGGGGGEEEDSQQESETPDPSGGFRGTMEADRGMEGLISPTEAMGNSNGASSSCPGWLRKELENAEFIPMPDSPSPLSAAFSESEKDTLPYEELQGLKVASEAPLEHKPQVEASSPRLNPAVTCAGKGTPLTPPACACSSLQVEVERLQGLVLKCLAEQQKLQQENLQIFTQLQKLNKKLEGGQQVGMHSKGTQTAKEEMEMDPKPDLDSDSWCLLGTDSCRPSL

[14] = target: Serine/threonine-protein kinase PAK 3 (Homo sapiens) (UniProt O75914); test: Inhibition of PAK3 at 1 uM in presence of 10 uM ATP by Select Screen kinase assay relative to untreated control
Chain of Serine/threonine-protein kinase PAK 3 (Homo sapiens) (O75914 whole entry, looked up): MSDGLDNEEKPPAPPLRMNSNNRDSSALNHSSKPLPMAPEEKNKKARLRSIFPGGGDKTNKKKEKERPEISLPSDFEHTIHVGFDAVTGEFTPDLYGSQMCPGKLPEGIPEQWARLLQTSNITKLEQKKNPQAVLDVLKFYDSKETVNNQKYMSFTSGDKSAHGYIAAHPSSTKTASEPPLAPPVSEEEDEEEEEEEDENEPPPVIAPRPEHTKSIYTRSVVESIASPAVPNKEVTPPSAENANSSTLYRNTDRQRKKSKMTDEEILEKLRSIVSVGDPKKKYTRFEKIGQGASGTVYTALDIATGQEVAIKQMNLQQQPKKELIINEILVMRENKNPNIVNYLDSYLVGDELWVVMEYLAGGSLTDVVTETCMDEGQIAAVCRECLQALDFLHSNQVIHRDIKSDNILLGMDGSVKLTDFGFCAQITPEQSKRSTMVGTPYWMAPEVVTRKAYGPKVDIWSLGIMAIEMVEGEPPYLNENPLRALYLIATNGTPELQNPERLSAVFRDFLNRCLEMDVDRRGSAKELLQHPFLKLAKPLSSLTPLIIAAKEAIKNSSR

Chain of Macrophage-stimulating protein receptor (Homo sapiens) (Q04912 25-304 limits assumed): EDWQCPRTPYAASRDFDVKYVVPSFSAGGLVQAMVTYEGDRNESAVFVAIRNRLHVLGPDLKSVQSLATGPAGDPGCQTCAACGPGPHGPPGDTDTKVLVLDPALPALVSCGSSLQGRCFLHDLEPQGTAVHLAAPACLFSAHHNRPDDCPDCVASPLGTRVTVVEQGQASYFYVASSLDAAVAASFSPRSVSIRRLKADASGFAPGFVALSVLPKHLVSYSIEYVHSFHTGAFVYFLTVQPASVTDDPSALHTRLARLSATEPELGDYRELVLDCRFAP
Chain of Macrophage-stimulating protein receptor (Homo sapiens) (Q04912 310-1400 limits assumed): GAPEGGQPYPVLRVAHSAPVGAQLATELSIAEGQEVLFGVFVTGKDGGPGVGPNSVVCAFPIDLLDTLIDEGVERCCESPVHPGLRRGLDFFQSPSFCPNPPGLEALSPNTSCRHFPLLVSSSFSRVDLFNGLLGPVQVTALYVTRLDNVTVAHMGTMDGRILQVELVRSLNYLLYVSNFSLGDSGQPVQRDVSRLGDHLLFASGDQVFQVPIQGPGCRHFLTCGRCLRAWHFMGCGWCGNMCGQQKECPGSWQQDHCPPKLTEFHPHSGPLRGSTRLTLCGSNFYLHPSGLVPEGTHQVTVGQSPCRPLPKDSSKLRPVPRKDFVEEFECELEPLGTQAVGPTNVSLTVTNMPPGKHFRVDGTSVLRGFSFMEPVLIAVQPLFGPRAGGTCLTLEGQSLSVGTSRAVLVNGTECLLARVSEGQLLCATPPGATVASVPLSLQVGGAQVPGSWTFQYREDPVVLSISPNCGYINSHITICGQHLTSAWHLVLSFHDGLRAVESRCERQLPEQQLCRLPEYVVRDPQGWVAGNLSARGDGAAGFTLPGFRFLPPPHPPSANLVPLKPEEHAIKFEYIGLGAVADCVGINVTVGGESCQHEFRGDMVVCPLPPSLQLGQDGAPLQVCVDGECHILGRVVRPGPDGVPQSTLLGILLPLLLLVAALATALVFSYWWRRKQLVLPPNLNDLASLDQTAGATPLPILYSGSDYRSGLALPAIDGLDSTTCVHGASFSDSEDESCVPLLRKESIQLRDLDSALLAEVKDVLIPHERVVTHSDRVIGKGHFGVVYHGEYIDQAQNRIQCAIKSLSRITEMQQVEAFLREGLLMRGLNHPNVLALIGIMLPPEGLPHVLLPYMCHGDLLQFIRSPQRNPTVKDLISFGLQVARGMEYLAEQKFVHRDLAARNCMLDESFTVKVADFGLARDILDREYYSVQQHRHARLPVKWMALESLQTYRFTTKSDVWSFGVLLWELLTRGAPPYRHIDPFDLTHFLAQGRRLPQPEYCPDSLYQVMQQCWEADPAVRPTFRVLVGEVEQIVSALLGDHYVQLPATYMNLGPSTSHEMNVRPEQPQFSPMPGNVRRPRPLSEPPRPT
Chain of Serine/threonine-protein kinase 25 (Homo sapiens) (O00506 whole entry, looked up): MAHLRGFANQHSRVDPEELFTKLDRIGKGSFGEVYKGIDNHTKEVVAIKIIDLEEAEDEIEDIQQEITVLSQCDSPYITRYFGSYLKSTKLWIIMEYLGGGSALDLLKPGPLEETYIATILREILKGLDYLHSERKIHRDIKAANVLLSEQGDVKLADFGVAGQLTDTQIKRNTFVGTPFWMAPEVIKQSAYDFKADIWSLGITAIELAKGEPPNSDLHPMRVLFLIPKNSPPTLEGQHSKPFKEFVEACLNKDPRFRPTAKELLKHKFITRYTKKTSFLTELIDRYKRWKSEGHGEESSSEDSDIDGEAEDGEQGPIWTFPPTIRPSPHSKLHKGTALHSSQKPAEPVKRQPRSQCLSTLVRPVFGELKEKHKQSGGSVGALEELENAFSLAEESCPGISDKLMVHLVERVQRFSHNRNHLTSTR
Chain of Tyrosine-protein kinase CSK (Homo sapiens) (P41240 2-450 limits assumed): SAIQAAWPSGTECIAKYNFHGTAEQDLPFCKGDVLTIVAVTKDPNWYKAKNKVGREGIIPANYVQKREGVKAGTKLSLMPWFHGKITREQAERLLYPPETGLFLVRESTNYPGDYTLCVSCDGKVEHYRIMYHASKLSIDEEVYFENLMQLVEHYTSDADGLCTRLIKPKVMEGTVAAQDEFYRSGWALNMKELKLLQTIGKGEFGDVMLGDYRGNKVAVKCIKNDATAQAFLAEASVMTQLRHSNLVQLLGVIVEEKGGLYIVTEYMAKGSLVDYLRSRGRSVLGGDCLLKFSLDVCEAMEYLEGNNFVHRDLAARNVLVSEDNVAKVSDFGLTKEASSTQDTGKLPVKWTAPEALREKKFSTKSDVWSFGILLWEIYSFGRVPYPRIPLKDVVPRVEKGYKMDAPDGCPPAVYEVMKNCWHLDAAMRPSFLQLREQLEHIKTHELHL
Chain of Casein kinase I isoform gamma-2 (Homo sapiens) (P78368 whole entry, looked up, canonical isoform): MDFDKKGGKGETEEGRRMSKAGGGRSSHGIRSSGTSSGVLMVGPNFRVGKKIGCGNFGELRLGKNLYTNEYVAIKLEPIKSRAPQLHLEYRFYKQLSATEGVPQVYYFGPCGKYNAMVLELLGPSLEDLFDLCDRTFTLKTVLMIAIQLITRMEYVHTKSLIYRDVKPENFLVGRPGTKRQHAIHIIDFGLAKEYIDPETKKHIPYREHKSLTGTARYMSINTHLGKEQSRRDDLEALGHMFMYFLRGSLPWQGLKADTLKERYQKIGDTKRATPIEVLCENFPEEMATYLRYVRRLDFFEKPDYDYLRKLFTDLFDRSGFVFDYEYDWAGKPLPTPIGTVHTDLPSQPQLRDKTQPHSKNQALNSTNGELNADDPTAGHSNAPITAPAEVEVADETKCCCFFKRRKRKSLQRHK
Chain of Dual specificity tyrosine-phosphorylation-regulated kinase 3 (Homo sapiens) (O43781 whole entry): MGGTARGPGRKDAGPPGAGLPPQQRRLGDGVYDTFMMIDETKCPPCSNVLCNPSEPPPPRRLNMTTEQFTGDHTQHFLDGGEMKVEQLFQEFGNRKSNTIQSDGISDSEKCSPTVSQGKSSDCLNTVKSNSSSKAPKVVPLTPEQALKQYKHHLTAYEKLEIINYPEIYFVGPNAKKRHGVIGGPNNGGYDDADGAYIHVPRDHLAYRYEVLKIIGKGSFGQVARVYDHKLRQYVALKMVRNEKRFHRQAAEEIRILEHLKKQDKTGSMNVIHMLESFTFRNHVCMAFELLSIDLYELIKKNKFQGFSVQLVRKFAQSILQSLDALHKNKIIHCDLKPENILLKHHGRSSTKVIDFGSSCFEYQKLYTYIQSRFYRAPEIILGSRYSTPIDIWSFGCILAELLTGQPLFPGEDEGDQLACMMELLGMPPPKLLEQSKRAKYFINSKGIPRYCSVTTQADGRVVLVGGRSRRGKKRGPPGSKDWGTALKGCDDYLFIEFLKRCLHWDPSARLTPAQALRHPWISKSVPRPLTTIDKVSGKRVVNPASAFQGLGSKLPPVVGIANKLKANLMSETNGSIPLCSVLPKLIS
Chain of Dual specificity tyrosine-phosphorylation-regulated kinase 4 (Homo sapiens) (Q9NR20 whole entry): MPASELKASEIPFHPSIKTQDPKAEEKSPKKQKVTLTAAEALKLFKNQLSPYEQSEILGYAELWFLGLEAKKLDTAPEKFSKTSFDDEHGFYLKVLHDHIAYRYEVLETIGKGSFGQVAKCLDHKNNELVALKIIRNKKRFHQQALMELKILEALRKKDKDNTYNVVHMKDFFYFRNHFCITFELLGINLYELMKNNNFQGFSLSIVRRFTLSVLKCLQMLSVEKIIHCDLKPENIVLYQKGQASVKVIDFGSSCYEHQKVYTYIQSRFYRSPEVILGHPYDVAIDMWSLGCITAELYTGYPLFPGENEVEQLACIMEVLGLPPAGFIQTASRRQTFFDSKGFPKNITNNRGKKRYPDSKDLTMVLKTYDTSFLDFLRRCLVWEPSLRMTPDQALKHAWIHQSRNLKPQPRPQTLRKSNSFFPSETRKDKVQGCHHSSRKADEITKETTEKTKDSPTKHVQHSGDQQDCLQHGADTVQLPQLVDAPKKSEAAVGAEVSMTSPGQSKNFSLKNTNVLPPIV
Chain of Tyrosine-protein kinase FRK (Homo sapiens) (P42685 whole entry): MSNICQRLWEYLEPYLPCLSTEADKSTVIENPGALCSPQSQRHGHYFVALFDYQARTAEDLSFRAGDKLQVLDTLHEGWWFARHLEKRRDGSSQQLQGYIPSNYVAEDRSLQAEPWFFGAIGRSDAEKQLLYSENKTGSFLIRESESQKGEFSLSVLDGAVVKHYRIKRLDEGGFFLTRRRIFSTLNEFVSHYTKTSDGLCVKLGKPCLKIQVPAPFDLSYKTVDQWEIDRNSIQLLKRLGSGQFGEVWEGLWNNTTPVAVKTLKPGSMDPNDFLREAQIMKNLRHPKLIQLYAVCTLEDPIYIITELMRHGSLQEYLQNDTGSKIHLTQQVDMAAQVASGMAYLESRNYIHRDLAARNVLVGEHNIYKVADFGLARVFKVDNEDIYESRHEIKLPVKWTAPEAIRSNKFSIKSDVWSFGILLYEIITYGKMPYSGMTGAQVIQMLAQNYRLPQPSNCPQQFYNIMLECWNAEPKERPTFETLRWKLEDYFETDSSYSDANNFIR

SMILES	inhibition [1] [%]	inhibition [2] [%]	inhibition [3] [%]	inhibition [4] [%]	inhibition [5] [%]	inhibition [6] [%]	inhibition [7] [%]	inhibition [8] [%]	inhibition [9] [%]	inhibition [10] [%]	inhibition [11] [%]	inhibition [12] [%]	inhibition [13] [%]	inhibition [14] [%]
COc1ccccc1N1CCN(c2ncnc3[nH]nc(Br)c23)CC1	4	9	80	69	11	16	-4	3	48	14	12	3	12	–
O=C(NCCCNc1nc(Nc2cccc(NC(=O)N3CCCC3)c2)ncc1I)c1cccs1	1	21	69	50	16	17	17	2	28	13	15	5	88	-2
Cc1n[nH]c2ccc(-c3cncc(OC[C@@H](N)Cc4c[nH]c5ccccc45)c3)cc12	10	–	–	–	–	–	10	–	–	102	81	-1	15	45
